# In ChEMBL document CHEMBL4725393, “Prodrug Strategies to Improve the Solubility of the HCV NS5A Inhibitor Pibrentasvir (ABT-530)” (J Med Chem, 2020):
# Assays:
# [1] = Cmax in CD1 mouse assessed as pibrentasvir1 level at 6 mg/kg, po measured up to 24 hrs; type: ADME, organism-based; parameters: route oral, dose 6 mg/kg, time <=24; details: in vivo
# Outline: (§1)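 CD-1 mice with free access to food and water received an oral gavage of prodrug or PIB at 10 mL/kg in 0.2% HPMC. The dose was adjusted for prodrug MW to equal 6 mg/kg PIB. K2EDTA blood was drawn at 0.25, 0.5, 1, 3, 6, 9, 12 and 24 h. Plasma was spun at 3200 x g for 5 min at ~4°C and stored below -15°C. PIB and prodrug were measured; AUC in ng·h/mL, Cmax in ng/mL.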
# [2] = Solubility in FeSSIF at pH 5; type: physicochemical
# Outline: (§2)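 For equilibrium solubility, excess solid was added to 3–4 mL of medium, in triplicate. Suspension pH was read after equilibration. Solids were removed by centrifugation at 4000 rpm at 25 °C, and the supernatant was passed through a 0.45 µm filter, discarding the first 2 mL. The filtrate was quantified by HPLC against standard curves.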
# [3] = Equilibrium solubility of compound at pH 1 incubated for 24 to 48 hrs by HPLC analysis; type: physicochemical; details: buffer, time 24-48 hrs; outline: as §2
# [4] = Equilibrium solubility of compound at pH 7.4 incubated for 24 to 48 hrs by HPLC analysis; type: physicochemical; details: buffer, time 24-48 hrs; outline: as §2
# [5] = Stability of compound at pH 1 assessed as prodrug remaining level at 125 ug/ml incubated for 24 hrs by HPLC analysis; type: physicochemical; details: buffer, pH 1, 24 h, at 125 µg/mL
# Outline: (§3)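 A DMSO stock of about 1.25 mg/mL was diluted into 0.1 N HCl (pH 1) or 50 mM phosphate buffer (pH 7.4), giving final concentrations of ~125 µg/mL prodrug and 10% DMSO. The solution was filtered and held at 37 °C in the HPLC autosampler, with injections at several times over 24 h. Percent remaining was calculated from prodrug peak area relative to t0.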
# [6] = Stability of compound at pH 7.4 assessed as prodrug remaining level at 125 ug/ml incubated for 24 hrs by HPLC analysis; type: physicochemical; details: buffer, pH 7.4, 24 h, at 125 µg/mL; outline: as §3
# [7] = AUC in CD1 mouse assessed as pibrentasvir1 level at 6 mg/kg, po measured up to 24 hrs; type: ADME, organism-based; parameters: route oral, dose 6 mg/kg, time <=24; details: in vivo; outline: as §1
# [8] = AUC in beagle dog assessed as pibrentasvir1 level at 40 mg, po measured up to 24 hrs; type: ADME, organism-based, Canis lupus familiaris; parameters: route oral, dose 40 mg, time <=24; details: in vivo
# Outline: (§4)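 The dose equalled 40 mg PIB after adjustment for prodrug MW. Food was returned at 12 h. K2EDTA plasma was sampled at 0.25–24 h. Cmax is in ng/mL and AUC in ng·h/mL.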
# [9] = Cmax in CD1 mouse assessed as pibrentasvir1 level at 3 mg/kg, po measured up to 24 hrs; type: ADME, organism-based; parameters: route oral, dose 3 mg/kg, time <=24; details: in vivo
# Outline: (§5)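 CD-1 mice, fed ad libitum, were dosed orally at a prodrug-MW-adjusted dose equal to 3 mg/kg PIB, as a solution or suspension. Serial K2EDTA blood samples were taken from 0.25 to 24 h. Plasma was separated by centrifugation and kept frozen. PIB and prodrug levels were reported as Cmax (ng/mL) and AUC (ng·h/mL).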
# [10] = AUC in CD1 mouse assessed as pibrentasvir1 level at 3 mg/kg, po measured up to 24 hrs; type: ADME, organism-based; parameters: route oral, dose 3 mg/kg, time <=24; details: in vivo; outline: as §5
# [11] = Cmax in beagle dog assessed as pibrentasvir1 level at 40 mg, po measured up to 24 hrs; type: ADME, organism-based, Canis lupus familiaris; parameters: route oral, dose 40 mg, time <=24; details: in vivo; outline: as §4
# [12] = Half life of compound at pH 7.4 at 125 ug/ml at 37 degC by HPLC analysis; type: physicochemical; details: dose 125 µg/ml
SMILES,Cmax [1],solubility [2],solubility thermodynamic [3],solubility thermodynamic [4],Stabilty [5],Stabilty [6],AUC [7],AUC [8],Cmax [9],AUC [10],Cmax [11],half-life at 125 ug/ml [12]
COC(=O)N[C@H](C(=O)N1CCC[C@H]1c1nc2cc([C@H]3CC[C@H](c4cc5c(cc4F)nc([C@@H]4CCCN4C(=O)[C@@H](NC(=O)OC)[C@@H](C)OC)n5COP(=O)(O)O)N3c3cc(F)c(N4CCC(c5ccc(F)cc5)CC4)c(F)c3)c(F)cc2n1COP(=O)(O)O)[C@@H](C)OC,,,> 1 mg/mL,> 1 mg/mL,,,,2.58 µg·h/mL,0.028 µg/mL,0.477 µg·h/mL,0.275 µg/mL,
COC(=O)N[C@H](C(=O)N1CCC[C@H]1c1nc2cc(F)c([C@H]3CC[C@H](c4cc5c(cc4F)nc([C@@H]4CCCN4C(=O)[C@@H](NC(=O)OC)[C@@H](C)OC)n5COP(=O)(O)O)N3c3cc(F)c(N4CCC(c5ccc(F)cc5)CC4)c(F)c3)cc2n1COP(=O)(O)O)[C@@H](C)OC,,,0.567 mg/mL,> 1 mg/mL,,,,0.611 µg·h/mL,0.02 µg/mL,0.353 µg·h/mL,0.066 µg/mL,
COC(=O)N[C@H](C(=O)N1CCC[C@H]1c1nc2cc(F)c([C@H]3CC[C@H](c4cc5nc([C@@H]6CCCN6C(=O)[C@@H](NC(=O)OC)[C@@H](C)OC)n(COC(=O)Cc6ccccc6OP(=O)(O)O)c5cc4F)N3c3cc(F)c(N4CCC(c5ccc(F)cc5)CC4)c(F)c3)cc2[nH]1)[C@@H](C)OC,0.584 µg/mL,> 1 mg/mL,0.002 mg/mL,< 0.0002 mg/mL,15%,28%,9.56 µg·h/mL,2.94 µg·h/mL,,,0.288 µg/mL,
COC(=O)N[C@H](C(=O)N1CCC[C@H]1c1nc2cc(F)c([C@H]3CC[C@H](c4cc5c(cc4F)nc([C@@H]4CCCN4C(=O)[C@@H](NC(=O)OC)[C@@H](C)OC)n5COC(=O)c4cccc(OP(=O)(O)O)c4)N3c3cc(F)c(N4CCC(c5ccc(F)cc5)CC4)c(F)c3)cc2[nH]1)[C@@H](C)OC,0.046 µg/mL,,> 1 mg/mL,> 1 mg/mL,91%,100%,0.819 µg·h/mL,,,,,
COC(=O)N[C@H](C(=O)N1CCC[C@H]1c1nc2cc(F)c([C@H]3CC[C@H](c4cc5nc([C@@H]6CCCN6C(=O)[C@@H](NC(=O)OC)[C@@H](C)OC)n(COC(=O)N(C)c6ncccc6COP(=O)(O)O)c5cc4F)N3c3cc(F)c(N4CCC(c5ccc(F)cc5)CC4)c(F)c3)cc2[nH]1)[C@@H](C)OC,0.38 µg/mL,> 1 mg/mL,> 1 mg/mL,> 1 mg/mL,92%,92%,6.49 µg·h/mL,3.02 µg·h/mL,,,0.297 µg/mL,
COC(=O)N[C@H](C(=O)N1CCC[C@H]1c1nc2cc(F)c([C@H]3CC[C@H](c4cc5nc([C@@H]6CCCN6C(=O)[C@@H](NC(=O)OC)[C@@H](C)OC)n(COC(=O)c6cccc(OP(=O)(O)O)c6)c5cc4F)N3c3cc(F)c(N4CCC(c5ccc(F)cc5)CC4)c(F)c3)cc2[nH]1)[C@@H](C)OC,0.096 µg/mL,> 1 mg/mL,0.397 mg/mL,0.827 mg/mL,96%,100%,1.51 µg·h/mL,,,,,
COC(=O)N[C@H](C(=O)N1CCC[C@H]1c1nc2cc(F)c([C@H]3CC[C@H](c4cc5nc([C@@H]6CCCN6C(=O)[C@@H](NC(=O)OC)[C@@H](C)OC)n(COC(=O)c6ccccc6COP(=O)(O)O)c5cc4F)N3c3cc(F)c(N4CCC(c5ccc(F)cc5)CC4)c(F)c3)cc2[nH]1)[C@@H](C)OC,0.622 µg/mL,> 1 mg/mL,0.099 mg/mL,< 0.0002 mg/mL,99%,89%,10.7 µg·h/mL,1.15 µg·h/mL,,,0.115 µg/mL,
COC(=O)N[C@H](C(=O)N1CCC[C@H]1c1nc2cc(F)c([C@H]3CC[C@H](c4cc5c(cc4F)nc([C@@H]4CCCN4C(=O)[C@@H](NC(=O)OC)[C@@H](C)OC)n5COC(=O)N(C)c4ncccc4COP(=O)(O)O)N3c3cc(F)c(N4CCC(c5ccc(F)cc5)CC4)c(F)c3)cc2[nH]1)[C@@H](C)OC,0.567 µg/mL,> 1 mg/mL,> 1 mg/mL,> 1 mg/mL,92%,90%,9.75 µg·h/mL,,,,,
COC(=O)N[C@H](C(=O)N1CCC[C@H]1c1nc2cc([C@H]3CC[C@H](c4cc5nc([C@@H]6CCCN6C(=O)[C@@H](NC(=O)OC)[C@@H](C)OC)n(COP(=O)(O)O)c5cc4F)N3c3cc(F)c(N4CCC(c5ccc(F)cc5)CC4)c(F)c3)c(F)cc2n1COP(=O)(O)O)[C@@H](C)OC,,,0.135 mg/mL,0.123 mg/mL,100%,,,0.355 µg·h/mL,0.396 µg/mL,6.07 µg·h/mL,0.04 µg/mL,

# Other lines, results leading:
Cmax [1],solubility [2],solubility thermodynamic [3],solubility thermodynamic [4],Stabilty [5],Stabilty [6],AUC [7],AUC [8],Cmax [9],AUC [10],Cmax [11],half-life at 125 ug/ml [12],SMILES
0.784 µg/mL,> 1 mg/mL,0.609 mg/mL,0.874 mg/mL,76%,80%,12.6 µg·h/mL,,,,,,COC(=O)N[C@H](C(=O)N1CCC[C@H]1c1nc2cc(F)c([C@H]3CC[C@H](c4cc5c(cc4F)nc([C@@H]4CCCN4C(=O)[C@@H](NC(=O)OC)[C@@H](C)OC)n5COC(=O)CCCOP(=O)(O)O)N3c3cc(F)c(N4CCC(c5ccc(F)cc5)CC4)c(F)c3)cc2[nH]1)[C@@H](C)OC
0.336 µg/mL,> 1 mg/mL,0.146 mg/mL,0.049 mg/mL,82%,76%,5.57 µg·h/mL,4.51 µg·h/mL,,,0.462 µg/mL,,COC(=O)N[C@H](C(=O)N1CCC[C@H]1c1nc2cc(F)c([C@H]3CC[C@H](c4cc5nc([C@@H]6CCCN6C(=O)[C@@H](NC(=O)OC)[C@@H](C)OC)n(COC(=O)CCCOP(=O)(O)O)c5cc4F)N3c3cc(F)c(N4CCC(c5ccc(F)cc5)CC4)c(F)c3)cc2[nH]1)[C@@H](C)OC
0.513 µg/mL,> 1 mg/mL,0.271 mg/mL,> 1 mg/mL,95%,28%,8.93 µg·h/mL,,,,,< 24 h,COC(=O)N[C@H](C(=O)N1CCC[C@H]1c1nc2cc(F)c([C@H]3CC[C@H](c4cc5c(cc4F)nc([C@@H]4CCCN4C(=O)[C@@H](NC(=O)OC)[C@@H](C)OC)n5COC(=O)[C@@H](NC(=O)OCOP(=O)(O)O)C(C)C)N3c3cc(F)c(N4CCC(c5ccc(F)cc5)CC4)c(F)c3)cc2[nH]1)[C@@H](C)OC
0.132 µg/mL,> 1 mg/mL,0.543 mg/mL,0.092 mg/mL,98%,84%,2.42 µg·h/mL,,,,,,COC(=O)N[C@H](C(=O)N1CCC[C@H]1c1nc2cc(F)c([C@H]3CC[C@H](c4cc5c(cc4F)nc([C@@H]4CCCN4C(=O)[C@@H](NC(=O)OC)[C@@H](C)OC)n5COC(=O)c4ccccc4COP(=O)(O)O)N3c3cc(F)c(N4CCC(c5ccc(F)cc5)CC4)c(F)c3)cc2[nH]1)[C@@H](C)OC
,,> 1 mg/mL,< 0.0002 mg/mL,,,,,,,,,COC(=O)N[C@H](C(=O)N1CCC[C@H]1c1nc2cc(F)c([C@H]3CC[C@H](c4cc5c(cc4F)nc([C@@H]4CCCN4C(=O)[C@@H](NC(=O)OC)[C@@H](C)OC)n5COC(=O)[C@@H](N)C(C)C)N3c3cc(F)c(N4CCC(c5ccc(F)cc5)CC4)c(F)c3)cc2[nH]1)[C@@H](C)OC
0.498 µg/mL,> 1 mg/mL,0.114 mg/mL,< 0.0001 mg/mL,95%,38%,8.84 µg·h/mL,0.122 µg·h/mL,,,0.016 µg/mL,,COC(=O)N[C@H](C(=O)N1CCC[C@H]1c1nc2cc(F)c([C@H]3CC[C@H](c4cc5nc([C@@H]6CCCN6C(=O)[C@@H](NC(=O)OC)[C@@H](C)OC)n(COC(=O)[C@@H](NC(=O)OCOP(=O)(O)O)C(C)C)c5cc4F)N3c3cc(F)c(N4CCC(c5ccc(F)cc5)CC4)c(F)c3)cc2[nH]1)[C@@H](C)OC
